# Assay results published in ChEMBL document CHEMBL2169772, “Discovery of (2S)-1-[4-(2-{6-amino-8-[(6-bromo-1,3-benzodioxol-5-yl)sulfanyl]-9H-purin-9-yl}ethyl)piperidin-1-yl]-2-hydroxypropan-1-one (MPC-3100), a purine-based Hsp90 inhibitor” (J Med Chem, 2012).
# What was measured:
# HCT-116 = assay: Cytotoxicity against human HCT116 cells assessed as inhibition of tumor growth incubated for 72 hrs by luminometry; assay type: functional, cell-based; conditions: HCT-116, 72 h
# In short: (§1)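 Cells seeded at 5000 per well in DMEM with 10% serum and left overnight. Compound added from DMSO dilutions (0.4% DMSO final) for 72 h. After 5 min at room temperature, ATPLite two-step lysis and substrate added, 5 min incubation, then luminescence read. Values are the mean of at least two experiments.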
# Heat shock protein HSP90 [1] = biological target: T1, Heat shock protein HSP90 (Homo sapiens, UniProt P07900+P08238); assay: Inhibition of human HSP90 in HCT116 cells expressing Her2 gene assessed as degradation of Her2 after 4 hrs by luciferase reporter gene assay; assay type: cell-based; conditions: hct-116
# In short: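 HCT116 cells stably transfected with Her2 kinase domain (aa 641–975) fused to firefly luciferase. Seeded at 10 000 per well in DMEM with 10% serum and left overnight. Compound added from DMSO (0.4% final) for 4 h. Steady-Glo added at room temperature for 5 min, then luminescence read.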
# [2] = Metabolic stability in human liver microsomes assessed as percent of residual drug in presence of NADPH incubated for 40 mins by LC-ESI-MS/MS method; assay type: ADME, Microsome; conditions: liver microsomes, read-out: Stability
# In short: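 Test article incubated in duplicate with human liver microsomes (0.5 mg/mL protein) in 100 mM potassium phosphate pH 7.4. Started with 1 mM NADPH. Stopped with acetonitrile at 0, 10, 20 and 40 min. LC-MS/MS peak area at 40 min reported as percent of 0 min. No-NADPH control incubated for 40 min.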
# Heat shock protein HSP90 [3] = biological target: T1, Heat shock protein HSP90; assay: Inhibition of human HSP90 using BODIPY labelled geldanamycin as substrate by fluorescence polarization assay; assay type: protein assay
# [4] = Cytotoxicity against human NCI-ADR-RES cells overexpressing P-gp 1 assessed as inhibition of tumor growth incubated for 72 hrs by luminometry; assay type: functional, cell-based; in short: as §1
SMILES,IC50 (Heat shock protein HSP90 [1]) [nM],remaining at 40 min [2] [%],IC50 (Heat shock protein HSP90 [3]) [nM],IC50 (HCT-116) [nM],IC50 [4] [nM]
CC(C)(O)C(=O)N1CCC(CCn2c(Sc3cc4c(cc3Br)OCO4)nc3c(N)ncnc32)CC1,,,> 5000,,
CC(=O)C(=O)N1CCC(CCn2c(Sc3cc4c(cc3Br)OCO4)nc3c(N)ncnc32)CC1,34,2,110,270,100000
CN1CCOc2cc(Br)c(Sc3nc4c(N)ncnc4n3CCC3CCN(C=O)CC3)cc21,210,0,310,1500,20000
Nc1ncnc2c1nc(Sc1cc3c(cc1Br)OCO3)n2CC[C@H]1CCCCN1C=O,,,190,,
Nc1ncnc2c1nc(Sc1cc3c(cc1Br)OCO3)n2CCC1CCC(F)(F)CC1,,15,1000,,
Nc1ncnc2c1nc(Sc1cc3c(cc1Br)OCO3)n2CCc1ccccc1Br [BROMODERIVATIVE],50,< 1,30,200,
Nc1ncnc2c1nc(Sc1cc3c(cc1Br)OCO3)n2CCC1CCN(CC(F)(F)F)CC1,,,600,,
Nc1ncnc2c1nc(Sc1cc3c(cc1Br)CCC3)n2CCC1CCN(C=O)CC1,,1,20,20,230
Nc1ncnc2c1nc(Sc1cc3c(cc1Br)CCO3)n2CCC1CCN(C=O)CC1,10,,40,90,1800
CCCC(=O)N1CCC(CCn2c(Sc3cc4c(cc3Br)OCO4)nc3c(N)ncnc32)CC1,,0,300,850,2000
Nc1ncnc2c1nc(Sc1cc3c(cc1Br)OCO3)n2CCC1CCOCC1,90,0,57,590,
CN(C)CC(=O)N1CCC(CCn2c(Sc3cc4c(cc3Br)OCO4)nc3c(N)ncnc32)CC1,80,,70,200,100000
Nc1ncnc2c1nc(Sc1cc3c(cc1Br)OCO3)n2CCc1ccccc1Cl [CHLORODERIVATIVE],50,< 1,30,200,
Nc1ncnc2c1nc(Sc1cc3c(cc1Br)OCO3)n2CCc1ccccc1F,50,< 1,30,200,
CC(C)(C)n1nnnc1N1CCC(CCn2c(Sc3cc4c(cc3Br)OCO4)nc3c(N)ncnc32)CC1,,,1800,,

# Further lines, with some results ahead:
IC50 (Heat shock protein HSP90 [1]) [nM],remaining at 40 min [2] [%],IC50 (Heat shock protein HSP90 [3]) [nM],SMILES,IC50 (HCT-116) [nM],IC50 [4] [nM]
250,81,210,N#Cc1cc2c(cc1Sc1nc3c(N)ncnc3n1CCC1CCN(C=O)CC1)OCO2,25000,
28,21,34,C[C@H](O)C(=O)N1CCC(CCn2c(Sc3cc4c(cc3Br)CCO4)nc3c(N)ncnc32)CC1,210,11000
250,10,240,Nc1ncnc2c1nc(Sc1cc3c(cc1Br)OCO3)n2CCC1CCN(CC2CCCCC2)CC1,1000,722
,,180,Nc1ncnc2c1nc(Sc1cc3c(cc1Br)OCO3)n2CC[C@@H]1CCCCN1C=O,,
960,,180,CC(C)(N)C(=O)N1CCC(CCn2c(Sc3cc4c(cc3Br)OCO4)nc3c(N)ncnc32)CC1,1600,50000
32,,65,CN1CCOc2cc(Sc3nc4c(N)ncnc4n3CCC3CCN(C=O)CC3)c(Br)cc21,250,100000
110,,700,CC(C)CN1CCC(CCn2c(Sc3cc4c(cc3Br)OCO4)nc3c(N)ncnc32)CC1,,1980
